The values that follow come from paper PMC5435512 (Pain, 2017).

Bounds are passed on as bounds.

Data set [1] concerns cisplatin-induced mechanical allodynia. The experiment in a line: Von Frey test, cisplatin-induced mechanical allodynia in mice. It is filed as in vivo.
Data set [2] concerns HDAC6 compared with Class I HDACs. The following applies: 42; cited from earlier work.
The next data set has as its system rat DRG neurons. Description: Mitochondrial movement in cultured DRG neurons. The following applies: rat DRG neuron cultures, 3 hours. It is filed as cell-based. Put shortly: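 Commercial DRG neurons were cultured 5–7 days, then given BacMam 2.0 GFP mitochondrial label 24 h before treatment. […] Live imaging was done at 37°C in CO2-independent Hibernate E medium that still contained the drugs, and mitochondrial movement was scored.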

Data set [3] relates to tibial nerve mitochondrial respiration. The experiment in a line: Mitochondrial bioenergetics. The class given is in vivo, mice. Put shortly: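 Tibial nerves were run in an islet-capture XF24 plate in XF medium with 5.5 mM glucose, 0.5 mM pyruvate and 1 mM glutamine. Oligomycin (12 μM), FCCP (20 μM) and rotenone/antimycin A (20 μM each) were injected in sequence, with 4 cycles (3-min mix/3-min wait/4-min measure) at baseline and after each injection. Basal, ATP-linked, proton leak, maximal and non-mitochondrial OCR were derived.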

Another data set has as its system IENF density. Description: Intra-epidermal nerve fiber. It is filed as in vivo, mice. Summed up:
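Plantar hind-paw biopsies were cut as 25 μm frozen sections and stained for PGP9.5 and collagen IV, then imaged by confocal. IENFs crossing the dermal–epidermal junction were counted per mm of epidermis. Five random images per mouse, 4 mice/group, blinded analysis.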

Another data set has as its system DRG neurons. The experiment in a line: Mitochondrial bioenergetics in DRG neurons isolated from treated mice. It is filed as in vivo. Put shortly: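 Cells were cultured overnight in an XF24 plate in Ham's F10 + N2, switched to XF medium 1 h before the run. Injections: oligomycin 2 μM, FCCP 4 μM, rotenone/antimycin A 2 μM each. Cycles: 2-min mix/3-min wait/2-min measure ×3. OCR was normalised to protein; basal, ATP-linked, leak and maximal respiration were derived.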

A further data set has as its system GFAP expression. The experiment in a line: GFAP immunofluorescence in spinal cord dorsal horn. It is filed as in vivo. To be noted: cisplatin-treated mice, 3 doses of 10 mg/kg.
Data set [4] has as its system histone acetylation in SK-N-BE2 cells. Description: Western blot of histone acetylation. It is filed as cell-based. The following applies: 5 hours, 3 nM to 10 μM. Summed up:
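SK-N-BE2 cells at 70% confluence were treated 5 h with test compound at 3 nM–10 μM final, with DMSO 0.1% total. Cells were washed in cold PBS and lysed in RIPA with protease inhibitors/PMSF, 10 min on ice. Lysates were sonicated and centrifuged. Supernatants were immunoblotted for histone H2BK5ac (rabbit polyclonal) and acetylated α-tubulin (mouse monoclonal).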

Data set [5] has as its system cisplatin-induced spontaneous pain. The following applies: cisplatin-treated mice, 2 weeks of daily treatment.
Data set [6] concerns α-tubulin acetylation in SK-N-BE2 cells. Description: Western blot of acetylated α-tubulin in SK-N-BE2 cells. The class given is cell-based. To be noted: 5 hours. Summed up:
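SK-N-BE2 cells grown to 70% confluence, then exposed 5 h to test compound in DMSO (0.1% DMSO final in all wells). Cells PBS-washed, lysed in cold RIPA buffer with protease inhibitors and PMSF, sonicated, and centrifuged. Supernatants immunoblotted for acetylated α-tubulin (mouse monoclonal) and, as a non-HDAC6 substrate, histone H2BK5ac (rabbit polyclonal).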
On the technique in general: A western blot detects proteins with antibodies after separation by electrophoresis.

The test system of data set [7] is paclitaxel-induced mechanical allodynia. Description: Von Frey test, paclitaxel-induced mechanical allodynia in rats. It is filed as in vivo. To be noted: 3 mg/kg oral twice daily for 7 days, last day tested.
The test system of another data set is Cox IV, SDHA and VDAC. Description: Western blot of mitochondrial proteins in tibial nerves. It is filed as in vivo, mice. The following applies: 2 rounds of cisplatin and 11 injections.
Another data set relates to α-tubulin acetylation. Description: Western blot of acetylated α-tubulin in tibial nerves. It is filed as in vivo. To be noted: mice, saline or cisplatin followed by 11 doses. Put shortly: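 Tibial nerves were first run in an XF24 OCR assay (XF medium with 5.5 mM glucose, 0.5 mM pyruvate, 1 mM glutamine). The same nerves were then western-blotted for acetylated α-tubulin with a rabbit monoclonal.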

Another data set deals with HDAC1-9. The experiment in a line: HDAC enzyme assays, other isoforms. The class given is biochemical. Summed up: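 Test compound was diluted in 50 mM HEPES pH 7.4, 100 mM KCl, 0.001% Tween-20, 0.05% BSA and 20 μM TCEP, then preincubated 24 h with recombinant HDAC enzyme. Substrate at Km, with trypsin, was then added: acetyl-lysine tripeptide for HDAC1/2/3/6, trifluoroacetyl-lysine tripeptide for HDAC4/5/7/8/9. […] release was read over 30 min and the linear rate taken. IC50 came from a 4-parameter fit.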

Data set [8] concerns cisplatin-induced numbness. Description: Adhesive removal test. The class given is in vivo. The following applies: mice, treatment starting after 2 rounds of cisplatin, tested in week 5. Summed up: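 Test compound in 20% 2-hydroxypropyl-β-cyclodextrin + 0.5% hydroxypropyl methylcellulose in water, given i.p. at 3 or 10 mg/kg. A round adhesive patch was placed on the plantar hind paws. Time to a behavioural response (shaking, attempted removal) was recorded within a 15-minute test.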

Data set [9] is described as follows: In vivo pharmacokinetics in mice. To be noted: 5 mg/kg i.p. Put shortly:
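Mice were fasted overnight and given a single 5 mg/kg i.p. dose in 10% dimethylacetamide + 10% Solutol HS 15 in saline. Retro-orbital blood was taken at 5, 15, 30 min and 1, 2, 4, 8, 24 h. Plasma was spun at 2,000 × g, 5 min, 4°C. Levels were measured by LC-MS/MS against a standard curve in mouse plasma, then PK parameters calculated; n=3/group.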

On to `O=C(CCCCCCNC(=O)c1cnc(N(c2ccccc2)c2ccccc2)nc1)NO` [ACY-1215, Ricolinostat, reference compound], for which the “persistence of the beneficial effect after completion of treatment” value in data set [1] (30 mg/kg oral daily for two weeks, last time point tested) is reported as “still present one week after completion of treatment”. For the same molecule, the “selectivity against HDAC6 compared with Class I HDACs” value in [2] was “over 10 fold”.

Take `N.N.[Cl][Pt][Cl]` [cisplatin, Cisplatin, reference compound]: in the data set on rat DRG neurons (cisplatin 80 μM, vs vehicle), the “percentage of moving mitochondria” value is recorded as “decreased the percentage of moving mitochondria”. Further, the “mitochondrial respiration in tibial nerves” value in data set [3] (mice, 2 cycles of cisplatin 2.3 mg/kg i.p. x 5 days) is “significantly decreased mitochondrial respiration”. Also, the “IENF density in plantar surface of the paw” value in the data set with IENF density (mice, 2 cycles of cisplatin) is recorded as “reduced the IENF density”. In addition, the “mitochondrial bioenergetics in DRG neurons” value with DRG neurons (mice, 2 rounds of cisplatin) was “overall decrease in mitochondrial bioenergetics”.

With ACY-1083, the “GFAP expression in dorsal horn of spinal cord” value in the data set with GFAP expression is “normalized GFAP expression to levels comparable to saline-treated animals”. For the same molecule, in [4], the “concentration at which an effect on histone acetylation is evident” value turned out to be 10 µM. Also, the “percentage of moving mitochondria, co-administration with cisplatin” value in the data set on rat DRG neurons (100 nM with cisplatin 80 μM) is recorded as “prevented this cisplatin-induced decrease in mitochondrial transport”. In addition, the “mitochondrial respiration in tibial nerve of cisplatin-treated mice” value in [3] (2 cycles of cisplatin followed by 11 doses) is “normalized all aspects of the cisplatin-induced decrease in mitochondrial respiration”. The “mitochondrial bioenergetics in tibial nerve, treatment alone” value in data set [3] (mice without cisplatin, 11 doses) was “did not have any effect on mitochondrial bioenergetics”. For the same molecule, the “IENF density in cisplatin-treated mice, prolonged regimen” value in the data set with IENF density (2 cycles of cisplatin and 11 doses) was “completely reversed the cisplatin-induced loss of IENFs”. The “IENF density in cisplatin-treated mice, short-term treatment” value with IENF density (short-term treatment) was “had no effect on IENF density”. In addition, the “spontaneous pain: preference for retigabine-paired light chamber” value in data set [5] is listed as “did not develop a preference for the retigabine-paired light chamber”. Further, the “selectivity towards HDAC6 in cells (α-tubulin vs histone acetylation)” value in data set [6] is listed as “over 300 fold”. In data set [6] (3 nM to 10 μM), the “concentration at which the increase in α-tubulin acetylation starts” value came out at 30 nM. Further, the “persistence of the protective effect after the last dose” value in [7] is at least 3 days. Moreover, the “Cox IV levels in tibial nerve of cisplatin-treated mice” value in the data set with Cox IV, SDHA and VDAC is listed as “normalized Cox IV levels”. In the data set with α-tubulin acetylation, the “α-tubulin acetylation in tibial nerves” value is recorded as “increased α-tubulin acetylation”. In addition, in the data set on HDAC1-9, the “inhibitory activity against other enzymes” value is listed as “negligible inhibitory activity against other enzymes”. Further, the “selectivity for HDAC6 over all other HDAC isoforms tested” value with HDAC1-9 (HDAC1-9) is 260 fold. Moreover, the “cisplatin-induced numbness: time to respond to adhesive patch” value in [8] was “normalized the response time”. Moreover, the “mitochondrial bioenergetics in DRG neurons of cisplatin-treated mice” value in the data set with DRG neurons (2 rounds of cisplatin and 11 injections) was “did not detect a similar recovery”. In the data set with DRG neurons (mice without cisplatin, either time point), the “mitochondrial bioenergetics in DRG neurons, treatment alone” value is “did not have any effect on mitochondrial bioenergetics in DRG neurons”. The “mitochondrial bioenergetics in DRG neurons of cisplatin-treated mice” value in the data set on DRG neurons (two weeks of treatment, 2 weeks after the last dose) is reported as “significant recovery of mitochondrial bioenergetics”. In addition, the “mechanical sensitivity in the absence of cisplatin treatment” value in data set [1] (10 mg/kg) is recorded as “did not alter mechanical sensitivity”. Moreover, the “time after the first dose at which the effect was first detected” value in [1] (10 mg/kg i.p.) amounted to 24 h. For the same molecule, in data set [1] (10 mg/kg, 7 days, 7 days rest), the “effect of a second round of 7 daily injections on mechanical allodynia” value is given as “transiently reversed cisplatin-induced mechanical allodynia again”. In addition, in data set [1] (administered i.p. 1 hour prior to each dose of cisplatin), the “prevention of development of mechanical allodynia” value is given as “capable of preventing the development of mechanical allodynia”. For the same molecule, in data set [9], the “biologically active plasma exposure after dosing” value was 8 hours, the “half-life (T1/2)” value is 3.5 h and the “maximum plasma concentration (Cmax)” value turned out to be 936 ng/mL.
